Measurements from ChEMBL document CHEMBL1629694, “Inhibition of dengue virus RNA synthesis by an adenosine nucleoside” (Antimicrob Agents Chemother, 2010).
pEC50: −log10 of the molar value. Activity calls are given as the source filed them. The rule behind the calls is not given here.

Tests used:
dengue virus type 2 [1] = assay: Antiviral activity against at 0.3 MOI Dengue virus 2 infected in human A549 cells assessed as level of E protein after 48 hrs by ELISA; format: functional, organism-based; conditions: A549, 48 h
In short: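 CFI assay: A549 cells (2 × 10^4/well) seeded and infected the next day with DENV-2 at MOI 0.3 for 1 h, compound added to the inoculum. Medium then replaced with fresh medium containing compound. Cells methanol-fixed on day 2 p.i. E protein detected by ELISA (mAb 4G2, HRP anti-mouse IgG). EC50 from nonlinear regression.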

[2] = Cytotoxicity against human A549 cells assessed as intracellular ATP level by Celltiter-Glo luminescent assay; format: cell-based
dengue virus type 2 [3] = assay: Antiviral activity against at 0.3 MOI of Dengue virus 2 infected in hamster BHK21 cells assessed as reduction in viral titer at 6 uM after 48 hrs postinfection; format: functional, organism-based; conditions: BHK-21, 0.3 M
In short: (§1)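 BHK-21 cells infected with DENV-2 at MOI 0.3 and treated immediately with graded compound concentrations. Viral titers in culture fluid determined at 48 h p.i.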

dengue virus type 2 [4] = assay: Antiviral activity against Dengue virus 2 infected in human A549 cells assessed as level of E protein production up to 20 uM by ELISA in presence of 0.2 uM adenosine kinase inhibitor iodotubercidin; format: functional, organism-based
In short: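 CFI assay in A549 cells with iodotubercidin at 0.2 μM and test compound up to 20 μM. Cells infected with DENV-2 at MOI 0.3 for 1 h with compound in the inoculum, then refed with compound-containing medium. Methanol fixation on day 2 p.i. E protein read by 4G2/HRP ELISA.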

dengue virus type 2 [5] = assay: Antiviral activity against Dengue virus 2 infected in human HEK293 cells assessed as level of viral titer after 48 hrs by luciferase reporter gene assay in presence of siRNA targeting deoxycytidine kinase; format: functional, organism-based
Blood [6] = assay: Drug uptake in rat blood assessed as tri-derivatives of compound level at 25 mg/kg, po by […]; format: ADME, organism-based; parameters: dose 25 mg/kg, route oral; conditions: in vivo
In short: (§2)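 Male Han-Wistar rats given 14C-labeled compound (label at adenine C-2) as a single intravenous 5 mg/kg or oral 25 mg/kg dose. Plasma and blood pellets sampled over time; pellets first taken up in 2 volumes of pH 2.5 ammonium formate/0.1% formic acid. Extraction in ice-cold acetonitrile (3:1). Metabolites profiled by HPLC with off-line radioactivity detection and identified by MS.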

dengue virus type 2 [7] = assay: Antiviral activity against at 1 MOI of Dengue virus 2 infected in hamster BHK21 cells assessed as decrease in viral NS3 protein expression at 1 uM after 24 hrs post-transfection by […]; format: functional, organism-based; conditions: BHK-21, 1 M
In short: (§3)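 Replicon-electroporated BHK-21 cells treated immediately with 1 or 3 μM compound, with 0.9% DMSO control. Cells lysed at 24 and 35 h p.t. NS3 detected by Western blot with in-house rabbit anti-NS3 (1:5,000). γ-Tubulin (1:1,000) served as reference, with HRP secondary antibodies (1:8,000).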

dengue virus type 2 [8] = assay: Antiviral activity against at 1 MOI of Dengue virus 2 infected in hamster BHK21 cells assessed as decrease in viral RNA synthesis at 3 uM after 2 to 4 hrs post-transfection by luciferase reporter gene assay; format: functional, organism-based; conditions: BHK-21, 1 M
In short: (§4)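 DENV-2 luciferase replicon RNA (10 μg) electroporated into 8 × 10^6 BHK-21 cells, then seeded at 3.2 × 10^5/well. Cells incubated immediately with 1 or 3 μM compound, with 0.9% DMSO (final) as control. Luciferase measured at 2–4 h (translation of input RNA) and at 24 and 35 h p.t. (RNA synthesis).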

dengue virus type 2 [9] = assay: Antiviral activity against Dengue virus 2 TSVO1 infected in alpha/beta interferon and INFgamma receptor deficient AG129 mouse assessed as decrease in viral load at 300 mg/kg, po 12 hrs postinfection […]; format: functional, organism-based; parameters: dose 300 mg/kg
dengue virus type 2 [10] = assay: Antiviral activity against at 1 MOI of Dengue virus 2 infected in hamster BHK21 cells assessed as decrease in viral RNA synthesis at 1 uM after 35 hrs post-transfection by luciferase reporter gene assay; format: functional, organism-based; conditions: BHK-21, 1 M; in short: as §4
dengue virus type 2 [11] = assay: Antiviral activity against at 1 MOI of Dengue virus 2 infected in hamster BHK21 cells assessed as decrease in viral NS3 protein expression at 1 uM after 35 hrs post-transfection by […]; format: functional, organism-based; conditions: BHK-21, 1 M; in short: as §3
dengue virus type 2 [12] = assay: Antiviral activity against Dengue virus 2 TSVO1 infected in alpha/beta interferon and INFgamma receptor deficient AG129 mouse assessed as decrease in viral load treated 12 hrs postinfection measured after 3 days of infection […]; format: functional, organism-based
dengue virus type 2 [13] = assay: Antiviral activity against at 1 MOI of Dengue virus 2 infected in hamster BHK21 cells assessed as decrease in viral RNA synthesis at 3 uM after 24 hrs post-transfection by luciferase reporter gene assay; format: functional, organism-based; conditions: BHK-21, 1 M; in short: as §4
Plasma = assay: Drug uptake in rat plasma at 25 mg/kg, po by […]; format: ADME, organism-based; parameters: dose 25 mg/kg, route oral; conditions: in vivo; in short: as §2
dengue virus type 2 [14] = assay: Antiviral activity against at 1 MOI of Dengue virus 2 infected in hamster BHK21 cells assessed as decrease in viral RNA synthesis at 3 uM after 35 hrs post-transfection by luciferase reporter gene assay; format: functional, organism-based; conditions: BHK-21, 1 M; in short: as §4
dengue virus type 2 [15] = assay: Antiviral activity against at 1 MOI of Dengue virus 2 infected in hamster BHK21 cells assessed as viral titer after 48 hrs postinfection by plaque assay; format: functional, organism-based; conditions: BHK-21, 1 M
dengue virus type 2 [16] = assay: Antiviral activity against at 0.3 MOI of Dengue virus 2 infected in hamster BHK21 cells assessed as reduction in viral titer after 48 hrs postinfection; format: functional, organism-based; in short: as §1
dengue virus type 2 [17] = assay: Antiviral activity against at 1 MOI of Dengue virus 2 infected in hamster BHK21 cells assessed as decrease in viral RNA synthesis at 1 uM after 24 hrs post-transfection by luciferase reporter gene assay; format: functional, organism-based; conditions: BHK-21, 1 M; in short: as §4
dengue virus type 2 [18] = assay: Antiviral activity against at 1 MOI of Dengue virus 2 infected in hamster BHK21 cells assessed as decrease in viral RNA synthesis at 1 uM after 2 to 4 hrs post-transfection by luciferase reporter gene assay; format: functional, organism-based; conditions: BHK-21, 1 M; in short: as §4
dengue virus type 2 [19] = assay: Antiviral activity against Dengue virus 2 TSVO1 infected in alpha/beta interferon and INFgamma receptor deficient AG129 mouse assessed as […] at 150 mg/kg, po 12 hrs postinfection measured after 3 days of infection […]; format: functional, organism-based; parameters: dose 150 mg/kg
dengue virus type 2 [20] = assay: Antiviral activity against at 1 MOI of Dengue virus 2 infected in hamster BHK21 cells assessed as decrease in viral NS3 protein expression at 3 uM after 24 hrs post-transfection by […]; format: functional, organism-based; conditions: BHK-21, 1 M; in short: as §3
[21] = Cytotoxicity against hamster BHK21 cells assessed as intracellular ATP level upto 100 uM by Celltiter-Glo luminescent assay; format: cell-based, Mesocricetus auratus; conditions: bhk-21
In short: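 CC50 estimated from intracellular ATP by CellTiter-Glo luminescence. BHK-21 cells were tested up to 100 μM.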

dengue virus type 2 [22] = assay: Antiviral activity against at 1 MOI of Dengue virus 2 infected in hamster BHK21 cells assessed as decrease in viral NS3 protein expression at 3 uM after 35 hrs post-transfection by […]; format: functional, organism-based; conditions: BHK-21, 1 M; in short: as §3
dengue virus type 2 [23] = assay: Antiviral activity against Dengue virus 2 infected in human HEK293 cells assessed as level of viral titer after 48 hrs by luciferase reporter gene assay in presence of siRNA targeting adenosine kinase; format: functional, organism-based; conditions: HEK293, 48 h
Blood [24] = assay: Drug uptake in rat blood assessed as mono-derivatives of compound level at 25 mg/kg, po by […]; format: ADME, organism-based; parameters: dose 25 mg/kg, route oral; conditions: in vivo; in short: as §2
dengue virus type 2 [25] = assay: Antiviral activity against 3x10^7 PFU Dengue virus 2 D2S10 infected in alpha/beta interferon and INFgamma receptor deficient AG129 mouse assessed as protection against lethal virus challenge at 75 mg/kg, po treated 12 hrs postinfection by HPLC; format: functional, organism-based; parameters: dose 75 mg/kg
In short: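 AG129 mice infected intravenously with 3 × 10^7 PFU of mouse-adapted DENV-2 strain D2S10. A single 75 mg/kg dose given at 12 h postinfection. Read-out was survival after the lethal challenge.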

Blood [26] = assay: Drug uptake in rat blood assessed as di-derivatives of compound level at 25 mg/kg, po by […]; format: ADME, organism-based; parameters: dose 25 mg/kg, route oral; conditions: in vivo; in short: as §2
dengue virus type 2 [27] = assay: Selectivity ratio of EC50 for Dengue virus 2 infected in human HEK293 cells in presence of siRNA targeting adenosine kinase to EC50 for Dengue virus 2 infected in human HEK293 cells in absence of siRNA targeting adenosine kinase; format: functional
In short: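 siRNA pools (10 pmol, four siRNAs against adenosine kinase or deoxycytidine kinase) reverse-transfected with RNAiMax into HEK-293 cells carrying a DENV-2 luciferase replicon (2 × 10^4/well). After 24 h at 37°C, graded compound concentrations were added. Renilla luciferase was read 3 days later. EC50s were compared with and without siRNA.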

CC[C@@]1(O)[C@H](O)[C@@H](CO)O[C@H]1n1cnc2c(N)ncnc21
pEC50 (dengue virus type 2 [1]): < 4.00
CC50 [2]: > 100 µM

C#C[C@@]1(O)[C@H](O)[C@@H](CO)O[C@H]1n1cnc2c(=O)[nH]c(N)nc21
pEC50 (dengue virus type 2 [1]): < 4.00
CC50 [2]: > 100 µM

C#C[C@@]1(O)[C@H](O)[C@@H](CO)O[C@H]1n1cc(F)c2c(N)ncnc21
pEC50 (dengue virus type 2 [1]): 6.38
CC50 [2]: 44 µM

C[C@@]1(O)[C@H](O)[C@@H](CO)O[C@H]1n1cnc2c(N)ncnc21
pEC50 (dengue virus type 2 [1]): 5.95
CC50 [2]: > 50 µM

C=C[C@@]1(O)[C@H](O)[C@@H](CO)O[C@H]1n1cnc2c(N)ncnc21
pEC50 (dengue virus type 2 [1]): < 4.30
CC50 [2]: > 59 µM

C#C[C@@]1(O)[C@H](O)[C@@H](CO)O[C@H]1n1ccc2c(N)ncnc21
Activity (dengue virus type 2 [3]): Active
Activity (dengue virus type 2 [4]): inactive
Activity (dengue virus type 2 [5]): Active
Drug uptake (Blood [6]): Active
Activity (dengue virus type 2 [7]): Active
Activity (dengue virus type 2 [8]): inactive
Activity (dengue virus type 2 [9]): inactive
Activity (dengue virus type 2 [10]): Active
Activity (dengue virus type 2 [11]): Active
Activity (dengue virus type 2 [12]): Active
Activity (dengue virus type 2 [13]): Active
Drug uptake (Plasma): Active
Activity (dengue virus type 2 [14]): Active
Activity (dengue virus type 2 [15]): Active
Activity (dengue virus type 2 [16]; BHK-21, 0.3 M): Dose-dependent effect
pEC50 (dengue virus type 2 [16]; BHK-21, 48 h): 6.15
Activity (dengue virus type 2 [17]): Active
Activity (dengue virus type 2 [18]): inactive
Activity (dengue virus type 2 [19]): inactive
Activity (dengue virus type 2 [20]): Active
Activity [21]: Non-toxic
pEC50 (dengue virus type 2 [1]): 6.15
Activity (dengue virus type 2 [22]): Active
pEC50 (dengue virus type 2 [23]): 5.04
Drug uptake (Blood [24]): Active
Activity (dengue virus type 2 [25]): Active
Drug uptake (Blood [26]): Active
Selectivity ratio (dengue virus type 2 [27]): 11
CC50 [2]: > 100 µM

C#C[C@@]1(O)[C@H](O)[C@@H](CO)O[C@H]1n1cc(C#N)c2c(N)ncnc21
pEC50 (dengue virus type 2 [1]): 5.51
CC50 [2]: > 100 µM

C#C[C@@]1(O)[C@H](O)[C@@H](CO)O[C@H]1n1cc(C(N)=O)c2c(N)ncnc21
pEC50 (dengue virus type 2 [1]): 5.70
CC50 [2]: 62 µM

C#C[C@@]1(O)[C@H](O)[C@@H](CO)O[C@H]1n1cnc2c(N)ncnc21
pEC50 (dengue virus type 2 [1]): 5.85
CC50 [2]: 40 µM

C#C[C@@]1(O)[C@H](O)[C@@H](CO)O[C@H]1n1ccc(N)nc1=O [2'-ETHYNYL-D-CYTIDINE]
pEC50 (dengue virus type 2 [1]): < 4.00
CC50 [2]: > 100 µM

CC#C[C@@]1(O)[C@H](O)[C@@H](CO)O[C@H]1n1cnc2c(N)ncnc21
pEC50 (dengue virus type 2 [1]): < 4.00
CC50 [2]: > 100 µM
